In ChEMBL document CHEMBL1130132, “Selective inhibition of neuronal nitric oxide synthase by N omega-nitroarginine-and phenylalanine-containing dipeptides and dipeptide esters” (J Med Chem, 1997):
Where a SMILES comes first, the peptide text is derived from it. [ ]: non-standard residue; d: D form. The star is where a group is joined. dArg(NO2) = N=C(NCCC[C@@H](N)C(=O)O)N[N+](=O)[O-]; Arg(NO2) = N=C(NCCC[C@H](N)C(=O)O)N[N+](=O)[O-]; OBn = c1ccc(CO*)cc1

Legend:
[1] = target: T1, Nitric oxide synthase, inducible (Mus musculus, UniProt P29477); test: Inhibition of inducible Nitric Oxide Synthase
T1 sequence (P29477 whole entry): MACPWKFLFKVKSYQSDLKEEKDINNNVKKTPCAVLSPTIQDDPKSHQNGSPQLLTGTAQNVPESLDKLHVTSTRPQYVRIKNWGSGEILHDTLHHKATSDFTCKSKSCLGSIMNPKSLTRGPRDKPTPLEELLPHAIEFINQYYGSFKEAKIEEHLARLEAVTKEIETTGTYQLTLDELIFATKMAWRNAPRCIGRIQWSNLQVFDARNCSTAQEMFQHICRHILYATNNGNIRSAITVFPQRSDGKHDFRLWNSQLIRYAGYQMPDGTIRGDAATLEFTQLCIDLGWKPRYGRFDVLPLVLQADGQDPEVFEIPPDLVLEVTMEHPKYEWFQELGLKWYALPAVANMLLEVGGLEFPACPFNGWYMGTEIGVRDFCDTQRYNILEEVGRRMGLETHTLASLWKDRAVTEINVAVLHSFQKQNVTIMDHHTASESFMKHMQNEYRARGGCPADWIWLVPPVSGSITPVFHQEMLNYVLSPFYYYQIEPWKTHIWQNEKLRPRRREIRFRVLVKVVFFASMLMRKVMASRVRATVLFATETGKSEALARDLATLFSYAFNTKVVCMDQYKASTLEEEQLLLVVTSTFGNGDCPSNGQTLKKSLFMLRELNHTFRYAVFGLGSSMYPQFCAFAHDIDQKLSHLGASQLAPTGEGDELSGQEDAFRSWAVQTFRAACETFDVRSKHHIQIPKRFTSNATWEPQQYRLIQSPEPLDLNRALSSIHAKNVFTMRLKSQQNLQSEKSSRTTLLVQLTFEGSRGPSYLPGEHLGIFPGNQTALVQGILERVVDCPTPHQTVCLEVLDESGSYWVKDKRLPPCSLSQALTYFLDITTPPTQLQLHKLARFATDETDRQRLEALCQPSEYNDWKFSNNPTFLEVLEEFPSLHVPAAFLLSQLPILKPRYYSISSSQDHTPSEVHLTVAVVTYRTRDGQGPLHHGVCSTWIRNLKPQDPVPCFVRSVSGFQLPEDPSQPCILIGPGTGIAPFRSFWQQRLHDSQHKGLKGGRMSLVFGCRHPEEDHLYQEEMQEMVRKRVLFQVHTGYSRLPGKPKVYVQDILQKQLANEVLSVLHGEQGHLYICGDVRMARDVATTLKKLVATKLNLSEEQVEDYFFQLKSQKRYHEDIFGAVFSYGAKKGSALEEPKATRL
In short: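 Purified murine macrophage iNOS expressed in recombinant E. coli (500 nmol NO/mg/min at 30 °C). Initial-rate hemoglobin capture assay in 100 mM Hepes pH 7.5 with 10-60 µM L-arginine, 100 µM DTT, 100 µM NADPH, 6.5 µM BH4 and 3 µM oxyhemoglobin, without added calcium/calmodulin. Ki taken from Dixon plots across varied L-arginine and inhibitor concentrations.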

Nitric oxide synthase 3 = target: T2, Nitric oxide synthase 3 (Bos taurus, UniProt P29473); test: Inhibition of endothelial isoform of nitric oxide synthase
T2 sequence (P29473 whole entry): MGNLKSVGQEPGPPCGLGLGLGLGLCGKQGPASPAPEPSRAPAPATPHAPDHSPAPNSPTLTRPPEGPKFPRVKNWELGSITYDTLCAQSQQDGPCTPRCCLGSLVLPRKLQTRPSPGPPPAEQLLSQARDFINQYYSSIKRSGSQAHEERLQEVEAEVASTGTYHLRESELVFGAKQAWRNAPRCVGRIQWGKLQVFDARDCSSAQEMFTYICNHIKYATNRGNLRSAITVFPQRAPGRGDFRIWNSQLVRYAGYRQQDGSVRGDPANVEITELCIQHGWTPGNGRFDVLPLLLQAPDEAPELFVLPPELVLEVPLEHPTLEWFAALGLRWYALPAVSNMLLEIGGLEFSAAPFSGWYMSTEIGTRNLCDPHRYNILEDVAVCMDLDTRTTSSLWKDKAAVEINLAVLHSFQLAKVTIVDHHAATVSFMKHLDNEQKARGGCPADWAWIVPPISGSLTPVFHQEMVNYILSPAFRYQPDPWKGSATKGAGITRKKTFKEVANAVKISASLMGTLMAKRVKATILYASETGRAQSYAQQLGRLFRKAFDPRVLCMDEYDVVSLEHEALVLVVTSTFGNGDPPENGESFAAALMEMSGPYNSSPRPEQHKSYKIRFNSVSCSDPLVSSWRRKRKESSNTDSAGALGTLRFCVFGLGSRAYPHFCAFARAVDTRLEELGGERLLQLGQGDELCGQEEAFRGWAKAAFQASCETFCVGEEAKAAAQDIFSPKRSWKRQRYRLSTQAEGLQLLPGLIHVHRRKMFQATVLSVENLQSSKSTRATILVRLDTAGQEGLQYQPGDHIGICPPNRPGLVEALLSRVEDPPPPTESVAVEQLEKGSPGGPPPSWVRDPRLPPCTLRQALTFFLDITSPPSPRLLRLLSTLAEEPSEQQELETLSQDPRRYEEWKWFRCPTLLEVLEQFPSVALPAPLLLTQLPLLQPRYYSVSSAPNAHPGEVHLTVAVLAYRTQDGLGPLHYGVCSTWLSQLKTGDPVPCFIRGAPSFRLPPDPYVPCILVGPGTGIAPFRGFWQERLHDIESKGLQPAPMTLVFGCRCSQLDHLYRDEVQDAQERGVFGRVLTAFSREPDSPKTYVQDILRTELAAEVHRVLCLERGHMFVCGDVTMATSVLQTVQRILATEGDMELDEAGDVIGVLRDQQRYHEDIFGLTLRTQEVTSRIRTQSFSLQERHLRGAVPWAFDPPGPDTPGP
In short: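 eNOS expressed in E. coli, purified and supplemented with L-arginine and BH4 (235 nmol NO/mg/min at 25 °C). NO formation was followed by oxyhemoglobin capture (80 µM) under initial rates in 50 mM Hepes pH 7.5 with 3-25 µM L-arginine, 100 µM DTT, 10 µM CaCl2, 1 µg/mL calmodulin, 5 µM BH4 and 100 µM NADPH. Ki came from Dixon plots with varied substrate and inhibitor.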

[2] = Selectivity for nNOS and eNOS, ratio of Ki
[3] = target: Nitric oxide sythases; iNOS & nNOS (Homo sapiens) (UniProt P29475+P35228); test: Selectivity for nNOS and iNOS, ratio of Ki; format: protein assay
[4] = Selectivity for iNOS and eNOS binding, ratio of Ki

Nitric oxide sythases; iNOS & nNOS (Homo sapiens), sequence (P29475 whole entry, looked up): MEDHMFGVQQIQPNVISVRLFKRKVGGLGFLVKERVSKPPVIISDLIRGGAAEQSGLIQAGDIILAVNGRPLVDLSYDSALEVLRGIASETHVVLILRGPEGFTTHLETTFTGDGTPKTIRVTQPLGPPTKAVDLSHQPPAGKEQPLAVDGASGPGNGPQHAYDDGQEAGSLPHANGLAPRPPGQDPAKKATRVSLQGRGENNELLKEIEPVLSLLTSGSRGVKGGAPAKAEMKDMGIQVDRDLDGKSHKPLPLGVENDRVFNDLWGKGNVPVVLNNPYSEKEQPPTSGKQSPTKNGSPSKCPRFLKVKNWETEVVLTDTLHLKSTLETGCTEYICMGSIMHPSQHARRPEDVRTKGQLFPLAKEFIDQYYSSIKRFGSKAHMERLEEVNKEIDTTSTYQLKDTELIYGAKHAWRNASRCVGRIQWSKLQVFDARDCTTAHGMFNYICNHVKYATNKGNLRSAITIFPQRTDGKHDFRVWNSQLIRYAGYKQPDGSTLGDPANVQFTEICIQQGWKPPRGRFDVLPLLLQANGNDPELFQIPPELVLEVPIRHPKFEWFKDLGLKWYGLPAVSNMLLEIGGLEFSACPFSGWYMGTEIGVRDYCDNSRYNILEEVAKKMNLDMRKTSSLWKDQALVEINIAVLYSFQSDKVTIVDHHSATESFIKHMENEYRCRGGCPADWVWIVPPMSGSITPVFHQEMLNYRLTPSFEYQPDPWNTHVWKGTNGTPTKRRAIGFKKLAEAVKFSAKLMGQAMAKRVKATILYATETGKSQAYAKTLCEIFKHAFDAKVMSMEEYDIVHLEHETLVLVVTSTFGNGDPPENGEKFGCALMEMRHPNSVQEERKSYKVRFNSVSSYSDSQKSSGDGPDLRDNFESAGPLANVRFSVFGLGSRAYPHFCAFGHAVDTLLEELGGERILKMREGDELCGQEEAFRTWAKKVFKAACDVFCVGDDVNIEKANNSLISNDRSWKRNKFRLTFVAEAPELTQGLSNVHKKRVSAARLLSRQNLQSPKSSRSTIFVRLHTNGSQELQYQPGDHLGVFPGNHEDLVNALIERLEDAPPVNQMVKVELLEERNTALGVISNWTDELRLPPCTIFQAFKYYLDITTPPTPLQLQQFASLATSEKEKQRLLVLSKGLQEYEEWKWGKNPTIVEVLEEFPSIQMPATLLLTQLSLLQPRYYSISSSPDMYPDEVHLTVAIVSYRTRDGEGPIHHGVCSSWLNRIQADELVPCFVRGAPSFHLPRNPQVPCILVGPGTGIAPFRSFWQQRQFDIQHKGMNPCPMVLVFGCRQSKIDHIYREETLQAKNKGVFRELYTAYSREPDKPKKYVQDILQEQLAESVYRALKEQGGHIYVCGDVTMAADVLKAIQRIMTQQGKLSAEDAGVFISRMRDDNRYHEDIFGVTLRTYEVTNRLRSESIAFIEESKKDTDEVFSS
Nitric oxide sythases; iNOS & nNOS (Homo sapiens), sequence (P35228 whole entry, looked up): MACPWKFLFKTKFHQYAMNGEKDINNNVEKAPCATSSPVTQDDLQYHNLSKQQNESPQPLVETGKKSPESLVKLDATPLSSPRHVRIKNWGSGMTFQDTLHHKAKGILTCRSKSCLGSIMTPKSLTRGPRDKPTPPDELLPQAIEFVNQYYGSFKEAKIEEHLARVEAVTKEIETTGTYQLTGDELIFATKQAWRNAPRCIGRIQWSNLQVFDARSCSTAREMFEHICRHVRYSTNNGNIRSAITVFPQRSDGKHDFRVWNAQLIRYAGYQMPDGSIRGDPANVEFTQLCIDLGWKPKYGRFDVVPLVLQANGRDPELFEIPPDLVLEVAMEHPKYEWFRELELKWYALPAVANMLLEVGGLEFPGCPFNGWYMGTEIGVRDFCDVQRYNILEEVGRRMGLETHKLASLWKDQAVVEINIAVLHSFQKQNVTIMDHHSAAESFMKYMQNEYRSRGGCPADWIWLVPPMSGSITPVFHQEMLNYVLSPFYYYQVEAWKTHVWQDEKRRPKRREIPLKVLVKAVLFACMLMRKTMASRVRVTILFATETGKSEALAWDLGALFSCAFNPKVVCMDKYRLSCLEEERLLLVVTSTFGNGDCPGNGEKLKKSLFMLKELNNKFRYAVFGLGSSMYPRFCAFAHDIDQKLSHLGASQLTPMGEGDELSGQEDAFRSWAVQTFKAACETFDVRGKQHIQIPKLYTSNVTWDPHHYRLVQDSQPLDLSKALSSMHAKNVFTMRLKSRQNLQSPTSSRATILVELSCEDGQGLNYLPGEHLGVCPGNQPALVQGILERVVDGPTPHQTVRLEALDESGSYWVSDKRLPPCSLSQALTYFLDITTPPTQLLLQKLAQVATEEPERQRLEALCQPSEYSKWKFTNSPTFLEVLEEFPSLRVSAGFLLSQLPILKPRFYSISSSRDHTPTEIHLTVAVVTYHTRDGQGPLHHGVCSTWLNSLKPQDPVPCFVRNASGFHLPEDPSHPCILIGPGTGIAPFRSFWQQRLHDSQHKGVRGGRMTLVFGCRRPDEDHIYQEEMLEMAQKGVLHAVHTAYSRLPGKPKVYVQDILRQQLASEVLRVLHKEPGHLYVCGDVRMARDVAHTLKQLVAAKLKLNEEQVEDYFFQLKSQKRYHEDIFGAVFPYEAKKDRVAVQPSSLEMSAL

SMILES	Ki [1]	Ki (Nitric oxide synthase 3)	Selectivity [2]	Selectivity [3]	Selectivity [4]
N=C(NCCC[C@H](NC(=O)[C@@H](N)Cc1ccccc1)C(=O)O)N[N+](=O)[O-] (H-Phe-[Arg(NO2)]-OH)	93 µM	490 µM			
COC(=O)[C@@H](Cc1ccccc1)NC(=O)[C@@H](N)CCC/N=C(\N)N[N+](=O)[O-]	100 µM	525 µM	5.7	1.1	5.3
N/C(=N\CCC[C@H](NC(=O)[C@@H](N)Cc1ccccc1)C(=O)O)N[N+](=O)[O-] (H-Phe-[Arg(NO2)]-OH)			3.5	0.66	5.3
N/C(=N\CCC[C@H](N)C(=O)N[C@@H](Cc1ccccc1)C(=O)O)N[N+](=O)[O-]	160 µM	395 µM	21.9	8.9	2.5
COC(=O)[C@@H](Cc1ccccc1)NC(=O)[C@H](N)CCC/N=C(\N)N[N+](=O)[O-]			2.5	43.3	0.058
N/C(=N\CCC[C@@H](NC(=O)[C@H](N)Cc1ccccc1)C(=O)O)N[N+](=O)[O-] (H-[dF]-[dArg(NO2)]-OH)	13600 µM	90 µM	5.3	800	0.0066
N/C(=N\CCC[C@H](NC(=O)[C@@H](N)Cc1ccccc1)C(=O)OCc1ccccc1)N[N+](=O)[O-] (H-Phe-[Arg(NO2)]-OBn)	45 µM	250 µM	2.3	0.41	5.6
COC(=O)[C@@H](CCCNC(=N)N[N+](=O)[O-])NC(=O)[C@H](N)Cc1ccccc1 [listing 1 of 2 here]	1200 µM	8500 µM			
COC(=O)[C@@H](CCCNC(=N)N[N+](=O)[O-])NC(=O)[C@H](N)Cc1ccccc1 [listing 2 of 2 here]	3600 µM	5 µM			
COC(=O)[C@@H](Cc1ccccc1)NC(=O)[C@H](N)CCCNC(=N)N[N+](=O)[O-]	6500 µM	375 µM			
COC(=O)[C@H](CCC/N=C(\N)N[N+](=O)[O-])NC(=O)[C@@H](N)Cc1ccccc1	204 µM	1350 µM	3.6	0.55	6.6
COC(=O)[C@@H](CCC/N=C(\N)N[N+](=O)[O-])NC(=O)[C@@H](N)Cc1ccccc1	7500 µM	150 µM	1.7	83.3	0.02
N/C(=N\CCC[C@H](N)C(=O)N[C@@H](Cc1ccccc1)C(=O)OCc1ccccc1)N[N+](=O)[O-]	18 µM	125 µM	2.3	0.33	6.9
COC(=O)[C@H](Cc1ccccc1)NC(=O)[C@@H](N)CCC/N=C(\N)N[N+](=O)[O-]	45 µM	400 µM			
